# Experimental data reported in ChEMBL document CHEMBL4706563, “Triphenylethylene analogues: Design, synthesis and evaluation of antitumor activity and topoisomerase inhibitors” (Eur J Med Chem, 2020).
# Active and inactive are the calls of the source. No cut-off for these calls is given here.
# Tests used:
# Type in all cases: functional
# CCRF-CEM = experiment: Antiproliferative activity against human CCRF-CEM cells assessed as growth inhibition at 10 uM relative to control; settings: read-out: GI
# How it was run: (§1)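 Single-dose screen run by the US National Cancer Institute across its 60-human tumour cell line panel. Each compound was tested at one concentration. Percent growth inhibition was recorded for each cell line.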
# HL-60(TB) = experiment: Antiproliferative activity against human HL-60(TB) cells assessed as growth inhibition at 10 uM relative to control; settings: read-out: GI
# K562 = experiment: Antiproliferative activity against human K562 cells assessed as growth inhibition at 10 uM relative to control; how it was run: as §1
# MOLT-4 = experiment: Antiproliferative activity against human MOLT-4 cells assessed as growth inhibition at 10 uM relative to control; settings: read-out: GI; how it was run: as §1
# RPMI-8226 = experiment: Antiproliferative activity against human RPMI-8226 cells assessed as growth inhibition at 10 uM relative to control; settings: read-out: GI; how it was run: as §1
# A549 = experiment: Antiproliferative activity against human A549 cells assessed as growth inhibition at 10 uM relative to control; settings: read-out: GI; how it was run: as §1
# HOP-62 = experiment: Antiproliferative activity against human HOP-62 cells assessed as growth inhibition at 10 uM relative to control; settings: read-out: GI; how it was run: as §1
# HOP-92 = experiment: Antiproliferative activity against human HOP-92 cells assessed as growth inhibition at 10 uM relative to control; how it was run: as §1
# NCI-H226 = experiment: Antiproliferative activity against human NCI-H226 cells assessed as growth inhibition at 10 uM relative to control; settings: read-out: GI; how it was run: as §1
# NCI-H322M = experiment: Antiproliferative activity against human NCI-H322M cells assessed as growth inhibition at 10 uM relative to control; settings: read-out: GI; how it was run: as §1
# NCI-H460 = experiment: Antiproliferative activity against human NCI-H460 cells assessed as growth inhibition at 10 uM relative to control; settings: read-out: GI; how it was run: as §1
# COLO 205 = experiment: Antiproliferative activity against human COLO 205 cells assessed as growth inhibition at 10 uM relative to control; settings: read-out: GI; how it was run: as §1
# HCT-116 = experiment: Antiproliferative activity against human HCT-116 cells assessed as growth inhibition at 10 uM relative to control; settings: read-out: GI; how it was run: as §1
# HCT-15 = experiment: Antiproliferative activity against human HCT-15 cells assessed as growth inhibition at 10 uM relative to control; settings: read-out: GI; how it was run: as §1
# HT-29 = experiment: Antiproliferative activity against human HT29 cells assessed as growth inhibition at 10 uM relative to control; settings: read-out: GI; how it was run: as §1
# SF-295 = experiment: Antiproliferative activity against human SF-295 cells assessed as growth inhibition at 10 uM relative to control; settings: read-out: GI; how it was run: as §1
# SF-539 = experiment: Antiproliferative activity against human SF-539 cells assessed as growth inhibition at 10 uM relative to control; how it was run: as §1
# SNB-75 = experiment: Antiproliferative activity against human SNB-75 cells assessed as growth inhibition at 10 uM relative to control; settings: read-out: GI
# How it was run: (§2)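 NCI 60 human tumour cell line panel screen. Compounds tested at a single dose and growth inhibition (%) determined for each line.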
# U-251 = experiment: Antiproliferative activity against human U251 cells assessed as growth inhibition at 10 uM relative to control; settings: read-out: GI; how it was run: as §2
# LOX IMVI = experiment: Antiproliferative activity against human LOX IMVI cells assessed as growth inhibition at 10 uM relative to control; settings: read-out: GI; how it was run: as §1
# M14 = experiment: Antiproliferative activity against human M14 cells assessed as growth inhibition at 10 uM relative to control; settings: read-out: GI; how it was run: as §1
# MDA-MB-435 = experiment: Antiproliferative activity against human MDA-MB-435 cells assessed as growth inhibition at 10 uM relative to control; settings: read-out: GI; how it was run: as §1
# SK-MEL-2 = experiment: Antiproliferative activity against human SK-MEL-2 cells assessed as growth inhibition at 10 uM relative to control; settings: read-out: GI; how it was run: as §1
# SK-MEL-28 = experiment: Antiproliferative activity against human SK-MEL-28 cells assessed as growth inhibition at 10 uM relative to control; settings: read-out: GI; how it was run: as §2
# SK-MEL-5 = experiment: Antiproliferative activity against human SK-MEL-5 cells assessed as growth inhibition at 10 uM relative to control; settings: read-out: GI; how it was run: as §2
# IGROV-1 = experiment: Antiproliferative activity against human IGROV-1 cells assessed as growth inhibition at 10 uM relative to control; settings: read-out: GI; how it was run: as §1
# OVCAR-3 = experiment: Antiproliferative activity against human OVCAR-3 cells assessed as growth inhibition at 10 uM relative to control; settings: read-out: GI; how it was run: as §1
# OVCAR-4 = experiment: Antiproliferative activity against human OVCAR-4 cells assessed as growth inhibition at 10 uM relative to control; settings: read-out: GI; how it was run: as §1
# NCI/ADR-RES = experiment: Antiproliferative activity against human NCI/ADR-RES cells assessed as growth inhibition at 10 uM relative to control; settings: read-out: GI; how it was run: as §1
# SK-OV-3 = experiment: Antiproliferative activity against human SK-OV-3 cells assessed as growth inhibition at 10 uM relative to control; settings: read-out: GI; how it was run: as §2
# 786-0 = experiment: Antiproliferative activity against human 786-0 cells assessed as growth inhibition at 10 uM relative to control; settings: read-out: GI; how it was run: as §1
# A498 = experiment: Antiproliferative activity against human A498 cells assessed as growth inhibition at 10 uM relative to control; settings: read-out: GI; how it was run: as §1
# ACHN = experiment: Antiproliferative activity against human ACHN cells assessed as growth inhibition at 10 uM relative to control; settings: read-out: GI; how it was run: as §1
# SN12C = experiment: Antiproliferative activity against human SN12C cells assessed as growth inhibition at 10 uM relative to control; settings: read-out: GI; how it was run: as §2
# UO-31 = experiment: Antiproliferative activity against human UO-31 cells assessed as growth inhibition at 10 uM relative to control; settings: read-out: GI; how it was run: as §2
# DU-145 = experiment: Antiproliferative activity against human DU-145 cells assessed as growth inhibition at 10 uM relative to control; settings: read-out: GI; how it was run: as §1
# MCF7 = experiment: Antiproliferative activity against human MCF7 cells assessed as growth inhibition at 10 uM relative to control; settings: read-out: GI; how it was run: as §1
# MDA-MB-231 = experiment: Antiproliferative activity against human MDA-MB-231 cells assessed as growth inhibition at 10 uM relative to control; settings: read-out: GI; how it was run: as §1
# T47D = experiment: Antiproliferative activity against human T47D cells assessed as growth inhibition at 10 uM relative to control; how it was run: as §2
# MDA-MB-468 = experiment: Antiproliferative activity against human MDA-MB-468 cells assessed as growth inhibition at 10 uM relative to control; settings: read-out: GI; how it was run: as §1
# OVCAR-8 = experiment: Antiproliferative activity against human OVCAR-8 cells assessed as growth inhibition at 10 uM relative to control; settings: read-out: GI; how it was run: as §1
# Leukemia cell = experiment: Antiproliferative activity against human leukemia cells
# [1] = Antiproliferative activity against human CNS cancer cells; settings: CNS cell
# [2] = Antiproliferative activity against human Melanoma cells; settings: Melanoma cell line
# [3] = Antiproliferative activity against human ovarian cancer cells; settings: Ovarian cancer cell line
# [4] = Antiproliferative activity against human renal cancer cells; settings: Renal cancer cell line, read-out: LC50 (the source's name)
# [5] = Antiproliferative activity against human breast cancer cells; settings: Breast cancer cell line
# [6] = read-out: LC50 (the source's name)
compound,measurement,setting,value
CC/C(=C(\c1ccccc1)c1ccc(OCCN(C)C)cc1)c1ccccc1 [TAMOXIFEN],inhibition of growth at 10 µM,CCRF-CEM,65.4%
same,inhibition of growth at 10 µM,HL-60(TB),60.4%
same,growth inhibition (GI),K562,inactive
same,inhibition of growth at 10 µM,MOLT-4,66.7%
same,inhibition of growth at 10 µM,RPMI-8226,-28.3%
same,inhibition of growth at 10 µM,A549,50.2%
same,inhibition of growth at 10 µM,HOP-62,56.9%
same,growth inhibition (GI),HOP-92,inactive
same,inhibition of growth at 10 µM,NCI-H226,7.5%
same,inhibition of growth at 10 µM,NCI-H322M,34%
same,inhibition of growth at 10 µM,NCI-H460,97.6%
same,inhibition of growth at 10 µM,COLO 205,-89%
same,inhibition of growth at 10 µM,HCT-116,73.8%
same,inhibition of growth at 10 µM,HCT-15,92.4%
same,inhibition of growth at 10 µM,HT-29,-11.2%
same,inhibition of growth at 10 µM,SF-295,59.8%
same,growth inhibition (GI),SF-539,inactive
same,inhibition of growth at 10 µM,SNB-75,60.1%
same,inhibition of growth at 10 µM,U-251,95.2%
same,inhibition of growth at 10 µM,LOX IMVI,-43.9%
same,inhibition of growth at 10 µM,M14,-75%
same,inhibition of growth at 10 µM,MDA-MB-435,62.2%
same,inhibition of growth at 10 µM,SK-MEL-2,31.5%
same,inhibition of growth at 10 µM,SK-MEL-28,88.7%
same,inhibition of growth at 10 µM,SK-MEL-5,-95.2%
same,inhibition of growth at 10 µM,IGROV-1,58.8%
same,inhibition of growth at 10 µM,OVCAR-3,47.1%
same,inhibition of growth at 10 µM,OVCAR-4,53.7%
same,inhibition of growth at 10 µM,NCI/ADR-RES,56.8%
same,inhibition of growth at 10 µM,SK-OV-3,33.2%
same,inhibition of growth at 10 µM,786-0,-41%
same,inhibition of growth at 10 µM,A498,35.9%
same,inhibition of growth at 10 µM,ACHN,39.4%
same,inhibition of growth at 10 µM,SN12C,52.3%
same,inhibition of growth at 10 µM,UO-31,59.7%
same,inhibition of growth at 10 µM,DU-145,34.6%
same,inhibition of growth at 10 µM,MCF7,-10.3%
same,inhibition of growth at 10 µM,MDA-MB-231,54.8%
same,growth inhibition (GI),T47D,inactive
same,inhibition of growth at 10 µM,MDA-MB-468,-13.3%
same,inhibition of growth at 10 µM,OVCAR-8,39.5%
same,GI50,Leukemia cell,2.08 µM
same,TGI,Leukemia cell,6.42 µM
same,GI50,[1],4.04 µM
same,TGI,[1],10.6 µM
same,CC50,[1]; [6],44.1 µM
same,GI50,[2],2.03 µM
same,TGI,[2],5.49 µM
same,GI50,[3],4.7 µM
same,TGI,[3],11.9 µM
same,CC50,[3]; [6],2.78 µM
same,CC50,[4],2.59 µM
same,GI50,[5],3.05 µM
same,TGI,[5],10.4 µM
same,CC50,[5]; [6],2.83 µM
